Tb hexokinase: T. brucei hexokinase 1 inhibition; recombinant TbHK1, G6PDH-coupled NADH A340; inhibition, % at 10 µM; 220,000 compounds, 0.11% hits; AID 1430;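 active means inhibition of 50% or more in the single-dose primary screen; inactive means inhibition below 50%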
NPY Y1 blocker: antagonists of human neuropeptide Y receptor Y1. HEK293-CNG Y1 cells, membrane potential fluorescence; NPY at EC95, then isoproterenol. inhibition, % at 3.6 µM. 200,000 compounds, 1% hits. AID 1040;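 active means inhibition above the campaign mean inhibition of all tested compounds plus 3 SD, cut at about 20% in these data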
Target sequence (P25929 whole entry, looked up): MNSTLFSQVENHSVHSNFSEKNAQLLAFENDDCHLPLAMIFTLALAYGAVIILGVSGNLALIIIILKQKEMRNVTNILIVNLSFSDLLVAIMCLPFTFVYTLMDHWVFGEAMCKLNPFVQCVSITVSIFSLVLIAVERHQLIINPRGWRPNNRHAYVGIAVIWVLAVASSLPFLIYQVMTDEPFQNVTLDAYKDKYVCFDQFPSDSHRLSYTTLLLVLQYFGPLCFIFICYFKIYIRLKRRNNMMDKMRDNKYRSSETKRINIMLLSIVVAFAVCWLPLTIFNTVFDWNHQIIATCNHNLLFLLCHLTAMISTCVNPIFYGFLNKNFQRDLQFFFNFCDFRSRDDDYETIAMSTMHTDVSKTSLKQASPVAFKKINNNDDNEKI
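Material: Y1- and CNG-channel-expressing HEK293 cells / Probe or stimulus: NPY 25 nM then isoproterenol 1 µM plus Ro 20-1724 25 µM / Doses: 3.6 µM single dose, DMSO 0.4% / Schedule: compound incubation 1 h at room temperature, readout 45 min post-stimulation / Signal: membrane potential fluorescence / Benchmarks: isoproterenol-only wells as full block versus NPY-plus-isoproterenol wells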
m-calpain inh: calpain II (pig) inhibition; inhibition, % at 16 µM; purified calpain II, fluorogenic peptide substrate, 30 min; 220,000 compounds, 0.37% hits;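 active means inhibition above about 50%, limit read from the data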
NPY1 pot ag: human NPY-Y1 potentiation or agonism, primary screen; NPY-Y1 expressing cells, potentiator/agonist activation; activation, % at 3.6 µM; 220,000 compounds, 0.37% hits; in the data active means activation above about 33%, passing the limit was not always enough;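 further: cells stimulated with NPY at EC10 then isoproterenol at EC100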
NPY-Y2 antag: NPY-Y2 (human) receptor antagonism | NPY-Y2 expressing cells, antagonist mode | inhibition, % at 2.7 µM | 140,000 compounds, 0.99% hits; in the data active means inhibition above about 17%
NPY2 pot ag: human NPY-Y2 potentiation or agonism, primary screen | cells expressing NPY-Y2, potentiator/agonist read-out | activation, % at 3.6 µM | 220,000 compounds, 0.45% hits | AID 1359; in the data active means activation above about 27%;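 further: cells stimulated with NPY near EC25 plus isoproterenol at EC100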
A number is an active result; – = inactive; · = no result shown. Hits are enriched below; roughly 2.3% of the tested compounds scored in any of these assays.

SMILES	Tb hexokinase	NPY Y1 blocker	m-calpain inh	NPY1 pot ag	NPY-Y2 antag	NPY2 pot ag
C=CCSc1nc(N)c(C#N)c(-c2ccc(C)cc2)c1C#N	–	–	–	45	–	45
CCOc1cc(/C=N/NC(=O)c2ccncc2)ccc1OS(C)(=O)=O	–	–	106	–	–	–
COc1cc([N+](=O)[O-])ccc1-c1ccc(/C=N/NC(=O)c2ccccc2O)o1	–	·	53.5	–	·	–
Cn1c(=O)c2c(nc(CN3CCN(c4cccc(Cl)c4)CC3)n2CCc2ccccc2)n(C)c1=O	–	–	·	–	17	–
Cc1ccc(NC(=O)c2cc(Cl)nc3ccccc23)cc1	–	31	–	–	21	–
c1ccc(CCCNCC2COc3ccccc3O2)cc1 (configuration not stated)	–	–	–	–	·	–
O=C(Nc1ccc2c(c1)CCC2)c1cc(=O)[nH]c2ccccc12	–	·	–	–	·	–
CN1CCN(C(=O)c2cc3c(s2)-c2ccccc2S(=O)(=O)C3)CC1	–	–	–	–	–	–
COc1ccc(CN2C(=O)c3ccccc3C2C(=O)NCCc2ccccc2)c(OC)c1 (configuration not stated)	–	–	–	–	·	–
Cc1cc(C)cc(OCC(=O)O/N=C(\N)c2cccnc2)c1	–	·	–	–	·	–
COc1ccc(OC)c(CNc2ccc([N+](=O)[O-])cc2C)c1	–	–	51	–	·	–
CN(CC(=O)Nc1cccc2ccccc12)C(=O)c1cccc(S(=O)(=O)N(C)C)c1	–	·	–	–	·	–
O=C(c1ccco1)N(Cc1ccc([N+](=O)[O-])cc1)c1ccc(Br)cc1	–	–	–	–	–	–
COc1ccccc1NC(=O)c1ccc(NC(=O)CSc2ncn[nH]2)cc1	–	–	–	–	–	–
O=c1[nH]c(/C=C/c2cccnc2)c([N+](=O)[O-])c(=O)[nH]1	–	–	–	–	·	–
COc1ccc(-c2[nH]nc3c2C(c2ccoc2)C(C#N)=C(N)O3)cc1 (configuration not stated)	–	–	–	–	–	–
CCN1CCN(C(=O)c2ccc(N3CC4CC(C3)c3cccc(=O)n3C4)c([N+](=O)[O-])c2)CC1 (configuration not stated)	–	–	–	–	·	–
CCOC(=O)c1cnn2c(C(F)(F)F)cc(-c3ccccc3)nc12	–	–	–	–	–	–
Brc1ccc(-c2nnc3c4ccccc4nc(N4CCOCC4)n23)cc1	–	–	–	–	–	–
CO/N=C/c1ccc(Sc2ccccc2N)c([N+](=O)[O-])c1	–	–	61.6	–	–	–
Cc1ccc(S(=O)(=O)NCCNc2ccc([N+](=O)[O-])cc2C(F)(F)F)cc1	–	–	–	–	–	35
CC1(C)CC(NC(=O)c2ccccn2)CC(C)(C)N1O	–	–	–	–	·	–
Cc1cccc(C)c1C(=O)N[C@@H](Cc1ccccc1)C(=O)O	–	–	–	–	·	–
CC1(C)SC(=S)N(/N=C/c2ccc(O)cc2)C1N(O)C(=O)Nc1ccc([N+](=O)[O-])cc1 (configuration not stated)	–	–	–	–	–	33
COc1ccc(Oc2ccc3c(C(F)(F)F)cc(C(F)(F)F)nc3n2)cc1	–	–	–	–	–	–
SMILES	Tb hexokinase	NPY Y1 blocker	m-calpain inh	NPY1 pot ag	NPY-Y2 antag	NPY2 pot ag
CCOC(=O)c1c(NC(=O)C2CCCCC2C(=O)O)sc2c1CCCCC2 (configuration not stated)	–	–	–	–	·	–
O=C(c1ccco1)N(CCCN1CCOCC1)c1nc(-c2ccc(Cl)cc2)cs1	–	41	–	–	30	–
Cc1ccc(OCc2nc(C#N)c(N3CCN(Cc4ccccc4)CC3)o2)cc1	–	22.8	–	–	40.5	–
COc1ccc(C(=O)N(C)c2c(C)n(C)n(-c3ccccc3)c2=O)cc1OC	–	–	70	–	·	–
O=C(CSc1nnc(-c2cccnc2)n1-c1ccc(SC(F)F)cc1)N1CCCc2ccccc21	–	–	–	–	18.8	–
O=C(NCc1ccc2c3c(cccc13)C(=O)N2)c1cccs1	–	·	–	–	·	–
O=C(Nc1ccc(Cl)c(Cl)c1)c1csc(-c2ccccc2)n1	–	–	–	–	–	–
COc1ccc(CN2CCN(c3ccccn3)CC2)c(OC)c1	–	–	–	–	–	–
CN1CCS/C1=C\C=C1/SC(=S)N(CC(=O)O)C1=O	–	–	64	–	·	–
O=C(CCCN1C(=O)c2ccccc2C1=O)N1CCC(c2ccccc2)C1 (configuration not stated)	–	–	51	–	–	–
COC(=O)c1ccc(OCC2c3cc(OC)c(OC)cc3CCN2C(C)=O)cc1 (configuration not stated)	–	–	–	–	·	–
c1ccc2c(c1)CCN(c1nc(CN3CCOCC3)nc3sc4c(c13)CCCC4)C2	–	23	–	–	23	–
Nc1cc(S(=O)(=O)N2CCCCC2)ccc1Oc1ccc(Cl)cc1	–	–	63.5	–	·	–
CCN1/C(=C/C=C/c2oc3ccc(-c4ccccc4)cc3[n+]2CC)Oc2ccc(-c3ccccc3)cc21	101	22	–	–	·	–
COc1ccc(C)cc1NC(=O)COC(=O)C1CCN(C(=O)c2ccc(Cl)cc2)CC1	–	–	–	86	·	90
Cc1nc(N2CCOCC2)c2c(C)c(C(=O)Nc3ccccc3Cl)sc2n1	–	–	–	–	·	–
O=C(O)CCCCCN1C(=O)C2CCCCC2C1=O (configuration not stated)	–	–	–	–	–	–
C=CCNc1cnn(-c2ccc(C)cc2)c(=O)c1Sc1ccc(C)cc1	–	–	65	–	·	–
O=[N+]([O-])c1cc(/C=N/NC(=S)Nc2ccccc2Cl)ccc1Cl	–	–	–	41	·	36
O=C(NC1(C(F)(F)F)NC(=O)N(c2ccc(F)cc2)C1=O)c1cccs1 (configuration not stated)	–	–	–	–	–	–
CCCCN(CC)CCCNC(=S)Nc1ccc2nc3n(c(=O)c2c1)CCCCC3	–	–	65	–	–	–
Cc1ccc(C)c(OCC(=O)Nc2nonc2NC(=O)COc2cc(C)ccc2C)c1	–	23.6	–	–	20.7	–
O=C(NCCCN1CCOCC1)c1ccco1	–	–	–	–	–	–
Cc1cc(C)c2c(CC(=O)O)coc2c1	–	23.8	–	–	–	–
Cc1nn(C(=O)c2nn(C)cc2[N+](=O)[O-])c(C)c1Br	–	–	–	–	·	–
CCOC(=O)c1c(-c2ccccc2)oc2ccc(O)c(CN3CCCC3)c12	–	39	–	–	23	–
Cc1ccc(CNCC(O)(c2ccc(F)cc2)c2ccc(F)cc2)cc1	–	23	–	–	19	–
Cc1cc2ncn(-c3ncnc4sc5c(c34)CCC(C)C5)c2cc1C (configuration not stated)	–	–	66	–	–	–
Cn1c(CSCc2ccc(F)cc2)nnc1SCC(=O)Nc1cccc(C(=O)O)c1	–	·	–	–	·	–
COc1ccc(C(CNC(=O)c2cccc(N(C)C)c2)N2CCCC2)cc1 (configuration not stated)	–	–	–	–	–	–
